Source: ChEMBL document CHEMBL4373711, “Development of 3,5-Dinitrophenyl-Containing 1,2,4-Triazoles and Their Trifluoromethyl Analogues as Highly Efficient Antitubercular Agents Inhibiting Decaprenylphosphoryl-β-d-ribofuranose 2'-Oxidase” (J Med Chem, 2019)
Converted amounts (≈) assume the structure as drawn. The source made the active and inactive calls. The rule behind the calls is not given here.

Columns and labels:
Mycobacterium kansasii [1] = assay: Antimycobacterial activity against Mycobacterium kansasii CNCTC My 235/80 after 14 days; assay type: functional; conditions: CNCTC My 235/80, 336 h
Procedure, shortened: (§1)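 Microdilution in Šula's semisynthetic medium; compounds in DMSO at 32–0.03 µM. Inoculum from 1.0 McFarland suspension diluted 10-4. […] Isoniazid and rifampicin as reference drugs.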

[2] = system: Mycobacterium tuberculosis; assay: Antimycobacterial activity against XDR Mycobacterium tuberculosis Praha 131 after 14 days; assay type: functional; conditions: Praha 131, 336 h
Procedure, shortened: (§2)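 M. tuberculosis strains (H37Rv and clinical MDR/XDR isolates) tested by microdilution in Šula's semisynthetic medium. Compounds were dissolved in DMSO and tested at 32 to 0.03 µM in twofold steps. Inoculum was a 1.0 McFarland suspension diluted 10-3. Plates were incubated at 37 °C and read at 14 and 21 days.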

[3] = target: T1, Decaprenylphosphoryl-beta-D-ribose oxidase (Mycobacterium tuberculosis (strain ATCC 25618 / H37Rv)) (UniProt P9WJF1); assay: Inhibition of DprE1 in Mycobacterium tuberculosis H37Rv assessed as accumulation of trehalose dimycolates at 10 times MIC measured after 24 hrs in presence of [14C]-acetate by TLC-based autoradiography
T1 sequence (whole entry): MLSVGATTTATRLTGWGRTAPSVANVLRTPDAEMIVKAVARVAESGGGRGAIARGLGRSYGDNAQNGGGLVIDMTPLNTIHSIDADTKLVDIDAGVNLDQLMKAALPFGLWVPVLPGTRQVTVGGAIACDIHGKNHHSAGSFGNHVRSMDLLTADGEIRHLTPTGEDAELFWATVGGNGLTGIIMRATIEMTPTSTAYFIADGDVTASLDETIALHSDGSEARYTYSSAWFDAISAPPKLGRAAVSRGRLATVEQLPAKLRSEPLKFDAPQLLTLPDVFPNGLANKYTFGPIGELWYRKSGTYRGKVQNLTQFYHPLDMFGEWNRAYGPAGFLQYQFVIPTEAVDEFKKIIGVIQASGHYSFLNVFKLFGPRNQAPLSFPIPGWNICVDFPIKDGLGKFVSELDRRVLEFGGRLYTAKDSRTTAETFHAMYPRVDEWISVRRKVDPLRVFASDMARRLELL
Procedure, shortened: (§3)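 M. tuberculosis H37Rv cultures were exposed to compound at final 10× or 100× MIC, or to DMSO, together with [14C]-acetate at 1 µCi/ml final. After 24 h, lipids were extracted in CHCl3/CH3OH (2:1) for 2 h at 65 °C and given two Folch washes. Extracts were run on TLC in CHCl3/CH3OH/H2O (20:4:0.5), then autoradiographed for 7 days at -80 °C.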

Candida albicans = assay: Antifungal activity against Candida albicans ATCC 24433 CCM 8320 at highest concentration measured after 24 to 48 hrs by alamar blue dye based broth microdilution assay; assay type: functional, organism-based
Mycobacterium kansasii [4] = assay: Antimycobacterial activity against Mycobacterium kansasii CNCTC My 235/80 after 21 days; assay type: functional; conditions: CNCTC My 235/80, 504 h; procedure, shortened: as §1
Aspergillus fumigatus = assay: Antifungal activity against Aspergillus fumigatus ATCC 204305 at highest concentration measured after 24 to 48 hrs by alamar blue dye based broth microdilution assay; assay type: functional, organism-based
[5] = system: Staphylococcus epidermidis; assay: Antibacterial activity against Staphylococcus epidermidis at highest concentration measured after 24 to 48 hrs by alamar blue dye based broth microdilution assay; assay type: functional, organism-based
[6] = system: Mycobacterium tuberculosis; assay: Antimycobacterial activity against XDR Mycobacterium tuberculosis Praha 131 after 21 days; assay type: functional; conditions: Praha 131, 504 h; procedure, shortened: as §2
[7] = target: T1, Decaprenylphosphoryl-beta-D-ribose oxidase (Mycobacterium tuberculosis (strain ATCC 25618 / H37Rv)); assay: Inhibition of DprE1 in Mycobacterium tuberculosis H37Rv assessed as accumulation of trehalose monomycolates at 10 times MIC measured after 24 hrs in presence of [14C]-acetate by TLC-based autoradiography; procedure, shortened: as §3
Staphylococcus aureus [8] = assay: Antibacterial activity against Staphylococcus aureus subsp. aureus ATCC 29213 CCM 4223 at highest concentration measured after 24 to 48 hrs by alamar blue dye based broth microdilution assay; assay type: functional, organism-based
[9] = system: Mycobacterium tuberculosis; assay: Antimycobacterial activity against Mycobacterium tuberculosis H37Rv CNCTC My 331/88 after 21 days; assay type: functional; conditions: H37Rv CNCTC My 331/88, 504 h; procedure, shortened: as §2
Serratia marcescens = assay: Antibacterial activity against Serratia marcescens at highest concentration measured after 24 to 48 hrs by alamar blue dye based broth microdilution assay; assay type: functional, organism-based
Candida parapsilosis = assay: Antifungal activity against Candida parapsilosis ATCC 22019 CCM 8260 at highest concentration measured after 24 to 48 hrs by alamar blue dye based broth microdilution assay; assay type: functional, organism-based
Enterococcus faecalis = assay: Antibacterial activity against Enterococcus faecalis ATCC 29212 CCM 4224 at highest concentration measured after 24 to 48 hrs by alamar blue dye based broth microdilution assay; assay type: functional, organism-based
Pseudomonas aeruginosa = assay: Antibacterial activity against Pseudomonas aeruginosa ATCC 27853 CCM 3955 at highest concentration measured after 24 to 48 hrs by alamar blue dye based broth microdilution assay; assay type: functional, organism-based
Mycobacterium avium [10] = assay: Antimycobacterial activity against Mycobacterium avium CNCTC My 330/88 after 14 days; assay type: functional; conditions: CNCTC My 330/88, 336 h
Procedure, shortened: (§4)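 M. avium was tested by microdilution in Šula's semisynthetic medium, with compounds dissolved in DMSO and serially diluted from 1000 down to 1. Inoculum was a 1.0 McFarland suspension diluted 10-5. Plates were incubated at 37 °C and read at 14 and 21 days. […] Isoniazid and rifampicin served as standards.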

Candida tropicalis = assay: Antifungal activity against Candida tropicalis ATCC 750 CCM 8264 at highest concentration measured after 24 to 48 hrs by alamar blue dye based broth microdilution assay; assay type: functional, organism-based
Escherichia coli = assay: Antibacterial activity against Escherichia coli ATCC 25922 CCM 3954 at highest concentration measured after 24 to 48 hrs by alamar blue dye based broth microdilution assay; assay type: functional, organism-based
Staphylococcus aureus [11] = assay: Antibacterial activity against methicillin-resistant Staphylococcus aureus subsp. aureus ATCC 43300 CCM 4750 at highest concentration measured after 24 to 48 hrs by alamar blue dye based broth microdilution assay; assay type: functional, organism-based
Mycobacterium kansasii [12] = assay: Antimycobacterial activity against Mycobacterium kansasii CNCTC My 235/80 after 7 days; assay type: functional; conditions: CNCTC My 235/80, 168 h; procedure, shortened: as §1
[13] = system: Mycobacterium tuberculosis; assay: Antimycobacterial activity against Mycobacterium tuberculosis H37Rv CNCTC My 331/88 after 14 days; assay type: functional; conditions: H37Rv CNCTC My 331/88, 336 h; procedure, shortened: as §2
Klebsiella pneumoniae = assay: Antibacterial activity against Klebsiella pneumoniae at highest concentration measured after 24 to 48 hrs by alamar blue dye based broth microdilution assay; assay type: functional, organism-based
Pichia kudriavzevii = assay: Antifungal activity against Candida krusei ATCC 6258 CCM8271 at highest concentration measured after 24 to 48 hrs by alamar blue dye based broth microdilution assay; assay type: functional, organism-based
Mycobacterium avium [14] = assay: Antimycobacterial activity against Mycobacterium avium CNCTC My 330/88 after 21 days; assay type: functional; conditions: CNCTC My 330/88, 504 h; procedure, shortened: as §4
Lichtheimia corymbifera = assay: Antifungal activity against Lichtheimia corymbifera CCM 8077 at highest concentration measured after 24 to 48 hrs by alamar blue dye based broth microdilution assay; assay type: functional, organism-based
[15] = system: Trichophyton interdigitale; assay: Antifungal activity against Trichophyton interdigitale ATCC 9533 CCM 8377 at highest concentration measured after 72 to 120 hrs by alamar blue dye based broth microdilution assay; assay type: functional

O=[N+]([O-])c1cc(-c2nnc(SCc3ccccc3)n2Cc2ccccc2)cc([N+](=O)[O-])c1
MIC99 (Mycobacterium kansasii [1]): 0.03 µM (≈ 0.0134 µg/mL)
MIC99 [2]: 0.03 µM (≈ 0.0134 µg/mL)
inhibition [3]: inactive
Activity (Candida albicans): inactive
MIC99 (Mycobacterium kansasii [4]): 0.03 µM (≈ 0.0134 µg/mL)
Activity (Aspergillus fumigatus): inactive
Activity [5]: inactive
MIC99 [6]: 0.03 µM (≈ 0.0134 µg/mL)
inhibition [7]: inactive
Activity (Staphylococcus aureus [8]): inactive
MIC99 [9]: 0.03 µM (≈ 0.0134 µg/mL)
Activity (Serratia marcescens): inactive
Activity (Candida parapsilosis): inactive
Activity (Enterococcus faecalis): inactive
Activity (Pseudomonas aeruginosa): inactive
MIC99 (Mycobacterium avium [10]): 125 µM (≈ 55.9 µg/mL)
Activity (Candida tropicalis): inactive
Activity (Escherichia coli): inactive
Activity (Staphylococcus aureus [11]): inactive
MIC99 (Mycobacterium kansasii [12]): 0.03 µM (≈ 0.0134 µg/mL)
MIC99 [13]: 0.03 µM (≈ 0.0134 µg/mL)
Activity (Klebsiella pneumoniae): inactive
Activity (Pichia kudriavzevii): inactive
MIC99 (Mycobacterium avium [14]): 125 µM (≈ 55.9 µg/mL)
Activity (Lichtheimia corymbifera): inactive
Activity [15]: inactive

CCCCCCn1c(SCc2cc([N+](=O)[O-])cc([N+](=O)[O-])c2)nnc1-c1ccccc1
MIC99 (Mycobacterium kansasii [1]): 1 µM (≈ 0.442 µg/mL)
MIC99 [2]: 2 µM (≈ 0.883 µg/mL)
inhibition [3]: inactive
Activity (Candida albicans): inactive
MIC99 (Mycobacterium kansasii [4]): 2 µM (≈ 0.883 µg/mL)
Activity (Aspergillus fumigatus): inactive
Activity [5]: inactive
MIC99 [6]: 4 µM (≈ 1.77 µg/mL)
inhibition [7]: inactive
Activity (Staphylococcus aureus [8]): inactive
MIC99 [9]: 2 µM (≈ 0.883 µg/mL)
Activity (Serratia marcescens): inactive
Activity (Candida parapsilosis): inactive
Activity (Enterococcus faecalis): inactive
Activity (Pseudomonas aeruginosa): inactive
MIC99 (Mycobacterium avium [10]): 250 µM (≈ 110 µg/mL)
Activity (Candida tropicalis): inactive
Activity (Escherichia coli): inactive
Activity (Staphylococcus aureus [11]): inactive
MIC99 (Mycobacterium kansasii [12]): 1 µM (≈ 0.442 µg/mL)
MIC99 [13]: 1 µM (≈ 0.442 µg/mL)
Activity (Klebsiella pneumoniae): inactive
Activity (Pichia kudriavzevii): inactive
MIC99 (Mycobacterium avium [14]): 250 µM (≈ 110 µg/mL)
Activity (Lichtheimia corymbifera): inactive
Activity [15]: inactive

COc1ccc(Cn2c(SCc3cc([N+](=O)[O-])cc([N+](=O)[O-])c3)nnc2-c2ccccc2)cc1
MIC99 (Mycobacterium kansasii [1]): 2 µM (≈ 0.955 µg/mL)
MIC99 [2]: 2 µM (≈ 0.955 µg/mL)
inhibition [3]: inactive
Activity (Candida albicans): inactive
MIC99 (Mycobacterium kansasii [4]): 2 µM (≈ 0.955 µg/mL)
Activity (Aspergillus fumigatus): inactive
Activity [5]: inactive
MIC99 [6]: 4 µM (≈ 1.91 µg/mL)
inhibition [7]: inactive
Activity (Staphylococcus aureus [8]): inactive
MIC99 [9]: 2 µM (≈ 0.955 µg/mL)
Activity (Serratia marcescens): inactive
Activity (Candida parapsilosis): inactive
Activity (Enterococcus faecalis): inactive
Activity (Pseudomonas aeruginosa): inactive
MIC99 (Mycobacterium avium [10]): 250 µM (≈ 119 µg/mL)
Activity (Candida tropicalis): inactive
Activity (Escherichia coli): inactive
Activity (Staphylococcus aureus [11]): inactive
MIC99 (Mycobacterium kansasii [12]): 1 µM (≈ 0.478 µg/mL)
MIC99 [13]: 1 µM (≈ 0.478 µg/mL)
Activity (Klebsiella pneumoniae): inactive
Activity (Pichia kudriavzevii): inactive
MIC99 (Mycobacterium avium [14]): 250 µM (≈ 119 µg/mL)
Activity (Lichtheimia corymbifera): inactive
Activity [15]: inactive
